Experimental findings from ChEMBL document CHEMBL1154444, “2,3,5-Substituted tetrahydrofurans: COX-2 inhibitory activities of 5-hydroxymethyl-/carboxyl-2,3-diaryl-tetrahydro-furan-3-ols” (Eur J Med Chem, 2008) are described below.

By pIC50 is commonly meant the negative decadic logarithm of the IC50, by convention in mol/L. As usually defined, the inhibition is the relative decrease from the control value, in per cent. As usually defined, the logP is a log measure of how a compound divides between an organic and an aqueous phase. A high value points to higher lipophilicity. What is called GI50 is the concentration at which growth is held to half of that of the control.

pIC50: −log10 of the molar value. Where only a bound is given, the exact number is not on record here.

The target of series [1] is Prostaglandin G/H synthase 1 (Ovis aries) (UniProt P05979).
Series [2] deals with Prostaglandin G/H synthase 2 (Ovis aries) (UniProt P79208).
Series [3] deals with Prostaglandin G/H synthase 1 (Ovis aries) (UniProt P05979). The following applies: at 1 µM.
For series [4], the target named is Prostaglandin G/H synthase 2 (Ovis aries) (UniProt P79208). The note with it: at 1 µM.
Series [5] in a line: Selectivity ratio of IC50 for COX1 to IC50 for COX2. A digest of the protocol:
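Ovine COX-1 and COX-2 inhibitor screening kit. Reaction started with arachidonic acid and quenched with 1 M HCl. PGH2 reduced to PGF2α by SnCl2, then quantified by prostaglandin antiserum immunoassay read at 405 nm. Heat-inactivated enzymes (boiling water, 3 min) served as background. Compounds tested in duplicate. Selectivity taken as IC50(COX-1)/IC50(COX-2).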

Series [6] in a line: Partition coefficient, log P of the compound. The note with it: octanol/water. The format is physicochemical. An outline of the steps: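 Calculated rather than measured, as one of several physico-chemical descriptors used in quantitative structure–activity correlation with COX-2 inhibition.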
The target in series [7] is Prostaglandin G/H synthase 2 (Ovis aries) (UniProt P79208). The note with it: at 10 µM.
A further series concerns SN12C. As to the kind of experiment: Anticancer activity against human SN12C cells at 10 uM. The format is functional. A digest of the protocol: (§1)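 Tested at NIH in the standard 59-human-tumor-cell-line panel, at five concentrations from 10^-4 to 10^-8 M. Read-out is percent growth inhibition of the named cell line at 10^-5 M.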
Series [8] has as its system PC-3. As to the kind of experiment: Anticancer activity against human PC3 cells. The format is functional.
Series [9] concerns PC-3. Description: Anticancer activity against human PC3 cells at 1 uM. The format is functional.
The test system of the next series is NCI-H522. Description: Anticancer activity against human NCI-H522 cells at 10 uM. The format is functional. A digest of the protocol:
as §1

Sequence of Prostaglandin G/H synthase 2 (Ovis aries) (P79208 whole entry, looked up): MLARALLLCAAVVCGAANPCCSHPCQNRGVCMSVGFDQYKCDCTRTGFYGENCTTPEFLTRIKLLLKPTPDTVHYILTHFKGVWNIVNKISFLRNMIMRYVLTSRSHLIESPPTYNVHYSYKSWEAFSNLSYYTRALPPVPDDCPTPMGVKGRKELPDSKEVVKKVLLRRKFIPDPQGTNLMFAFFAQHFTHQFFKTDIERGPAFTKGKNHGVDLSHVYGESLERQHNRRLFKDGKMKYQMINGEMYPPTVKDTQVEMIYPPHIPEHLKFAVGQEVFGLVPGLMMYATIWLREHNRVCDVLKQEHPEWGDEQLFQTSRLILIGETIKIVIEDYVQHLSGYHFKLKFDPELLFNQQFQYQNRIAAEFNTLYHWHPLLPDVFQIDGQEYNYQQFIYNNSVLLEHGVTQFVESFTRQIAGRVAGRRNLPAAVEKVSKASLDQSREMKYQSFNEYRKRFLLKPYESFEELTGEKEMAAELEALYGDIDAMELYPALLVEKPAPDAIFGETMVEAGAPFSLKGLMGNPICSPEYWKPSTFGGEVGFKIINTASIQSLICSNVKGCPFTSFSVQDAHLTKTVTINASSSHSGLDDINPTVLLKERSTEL
Sequence of Prostaglandin G/H synthase 1 (Ovis aries) (P05979 whole entry, looked up): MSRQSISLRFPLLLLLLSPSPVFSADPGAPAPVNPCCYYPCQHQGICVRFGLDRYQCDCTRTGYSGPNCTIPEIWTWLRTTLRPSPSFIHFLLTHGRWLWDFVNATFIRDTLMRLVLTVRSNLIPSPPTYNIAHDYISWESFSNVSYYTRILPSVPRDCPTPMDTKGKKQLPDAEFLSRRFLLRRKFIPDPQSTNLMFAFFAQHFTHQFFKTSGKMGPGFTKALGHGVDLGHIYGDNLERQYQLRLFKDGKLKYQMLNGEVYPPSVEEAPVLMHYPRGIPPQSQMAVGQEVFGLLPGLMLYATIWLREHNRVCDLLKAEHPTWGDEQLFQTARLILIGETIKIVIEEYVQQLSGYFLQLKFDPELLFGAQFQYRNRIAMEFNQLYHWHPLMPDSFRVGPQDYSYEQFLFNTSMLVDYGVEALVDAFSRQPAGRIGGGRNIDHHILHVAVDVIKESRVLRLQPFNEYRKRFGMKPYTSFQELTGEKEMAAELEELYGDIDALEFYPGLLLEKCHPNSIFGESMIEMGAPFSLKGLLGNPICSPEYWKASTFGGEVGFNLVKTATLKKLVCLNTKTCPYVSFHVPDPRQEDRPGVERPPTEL

Take `OC[C@H]1C[C@](O)(c2ccccc2)[C@@H](c2ccccc2)O1`: the pIC50 is under 5.00 in series [1] and 5.29 in series [2]. In addition, the inhibition in [3] is 2.8%; in [4] it was 28%; in series [7], 77%. Moreover, the Ratio IC50 in [5] was over 1.96. In addition, the logP in series [6] was 2.5.

For the molecule `O=C(O)[C@H]1C[C@](O)(c2ccc(Cl)cc2)[C@@H](c2ccc(Cl)cc2)O1` (relative stereo), the pIC50 in [1] was over 5.00; in [2], 5.42. Also, the inhibition in series [3] came out at 55%; in [4], 30%; in series [7] it was 94%. The Ratio IC50 in [5] is under 2.6. Besides, in series [6], the log partition coefficient (logP) came to 3.65.

Take `O=C(O)[C@H]1C[C@](O)(c2ccc(F)cc2)[C@@H](c2ccc(F)cc2)O1` (relative stereo): the values for the pIC50 in series [1] and in [2] were under 5.00 and 5.49, respectively. In addition, the inhibition came to 30% in series [3], 37% in series [4] and 90% in series [7]. The Ratio IC50 in [5] is over 3.1. Further, in series [6], the logP came to 2.89. Besides, the inhibition at 10 µM with SN12C was found to be 60%.

`OC[C@H]1C[C@](O)(c2ccc(F)cc2)[C@@H](c2ccc(F)cc2)O1`: the pIC50 was under 5.00 in series [1] and over 6.00 in series [2]. The inhibition was determined as 22% in series [3], 88% in series [4] and 82% in series [7]. Also, the Ratio IC50 in [5] was over 10. This molecule also registered a lipophilicity (logP) in [6] of 2.78. Further, in the series with PC-3 [8], growth was halved (GI50) at 95 µM.

In the case of `OC[C@H]1C[C@](O)(c2ccccc2Cl)[C@@H](c2ccccc2Cl)O1`, the results for the pIC50 in series [1] and in series [2] were over 5.00 and over 6.00, respectively. Moreover, the inhibition in [3] came out at 73%; in series [4] it was 67%; in series [7] it was 68%. Besides, the lipophilicity (logP) in [6] was 3.54. The same molecule had a 50% growth inhibitory concentration (GI50) in the series with PC-3 [8] of 22 µM.

Take `CS(=O)(=O)c1ccc(C2=C(c3ccccc3)C(=O)OC2)cc1` [ROFECOXIB]: the inhibition at 1 µM in the series on PC-3 [9] came out at 15%.

Turning to `O=C(O)[C@H]1C[C@](O)(c2ccccc2Cl)[C@@H](c2ccccc2Cl)O1` (relative stereo), the pIC50 was under 5.00 in series [1] and 5.46 in series [2]. Besides, the inhibition in series [3] was 34%; in [4], 37%; in [7], 82%. Besides, the inhibition at 10 µM in the series with NCI-H522 was 72%. For the same molecule, in [5], the Ratio IC50 is over 2.8. The molecule also came in with a logP in [6] of 3.65.

As to `O=C(O)[C@H]1C[C@](O)(c2ccccc2)[C@@H](c2ccccc2)O1` (relative stereo), the pIC50 is under 5.00 in series [1] and over 6.00 in series [2]. Besides, the inhibition is -1.15% in series [3], 68% in [4] and 69% in series [7]. Besides, in series [5], the Ratio IC50 is over 10. Also, in [6], the log partition coefficient (logP) was determined as 2.61.

Consider `OC[C@H]1C[C@](O)(c2ccc(Cl)cc2)[C@@H](c2ccc(Cl)cc2)O1`, for which the figures for the pIC50 in series [1] and in [2] were over 5.00 and 5.52, respectively. Also, the inhibition in [3] worked out at 56%; in [4] it was 43%; in series [7] it was 68%. For the same molecule, the Ratio IC50 in [5] was under 3.3. This molecule also returned a log partition coefficient (logP) in series [6] of 3.54. In addition, halving of growth in the series with PC-3 [8] (GI50) required 19.9 µM.

`Cc1ccc(-c2cc(C(F)(F)F)nn2-c2ccc(S(N)(=O)=O)cc2)cc1` [CELECOXIB] had a 50% growth inhibitory concentration (GI50) with PC-3 [8] of 47 µM. This lies in the double-digit micromolar range.

For `COc1ccc([C@H]2O[C@@H](CO)C[C@]2(O)c2ccc(OC)cc2)cc1`, the pIC50 was under 5.00 in series [1] and over 6.00 in series [2]. In addition, the results for the inhibition in [3], in [4] and in series [7] were 22%, 65% and 67%, respectively. In addition, in series [5], the Ratio IC50 is over 10. This molecule returned a logP in series [6] of 2. In addition, the GI50 in the series with PC-3 [8] came to 93.3 µM.

Take `CS(=O)(=O)c1ccc([C@H]2O[C@@H](CO)C[C@]2(O)c2ccc(S(C)(=O)=O)cc2)cc1`: the pIC50 was over 5.00 in series [1] and 5.19 in [2]. The inhibition in [3] came to 55%; in [4] it was 40%; in series [7], 57%. For the same molecule, the Ratio IC50 in [5] is under 1.5. Also, in series [6], the logP stood at 0.792. The same molecule gave a concentration for 50% growth inhibition (GI50) with PC-3 [8] of 100 µM.
